Assay results published in ChEMBL document CHEMBL2062427, “Synthesis, chemical reactivity as Michael acceptors, and biological potency of monocyclic cyanoenones, novel and highly potent anti-inflammatory and cytoprotective agents” (J Med Chem, 2012).
The source made the active and inactive calls. The calls are words filed in the database; no cut-off is given here.

What was measured:
[1] = molecular target: NAD(P)H dehydrogenase [quinone] 1 (Mus musculus) (UniProt Q64669); assay: Induction of NQO1 activity in mouse Hepa-1c1c7 cells assessed as concentration require to double the specific enzyme activity after 48 hrs; assay type: cell-based
Chain of NAD(P)H dehydrogenase [quinone] 1 (Mus musculus) (Q64669 whole entry): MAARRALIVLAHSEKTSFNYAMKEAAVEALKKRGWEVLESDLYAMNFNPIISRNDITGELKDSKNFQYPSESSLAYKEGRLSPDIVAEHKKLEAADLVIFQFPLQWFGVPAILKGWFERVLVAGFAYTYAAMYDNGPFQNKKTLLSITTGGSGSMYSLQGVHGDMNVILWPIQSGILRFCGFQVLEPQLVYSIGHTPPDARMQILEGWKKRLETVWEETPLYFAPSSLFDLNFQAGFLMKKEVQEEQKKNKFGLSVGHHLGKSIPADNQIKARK
How it was run: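 Hepa1c1c7 cells, 10,000/well, grown 24 h, then exposed to serial dilutions for 48 h. Potency expressed as concentration doubling NQO1 specific enzyme activity (CD).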

[2] = system: RAW264.7; assay: Antiinflammatory activity in mouse RAW264.7 cells assessed as inhibition of IFNgamma-stimulated NO production pretreated for 2 hrs before IFNgamma challenge measured after 24 hrs by Griess reaction; assay type: functional, cell-based
How it was run: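 RAW 264.7 cells seeded at 30,000/well in triplicate; next day pre-treated 2 h with DMSO or 2-fold serial dilutions (0–200 nM or 0–10 µM), then IFN-γ 20 ng/mL for 24 h. Medium NO by Griess; viability by WST-1. IC50 from suppression of IFN-γ-induced NO normalized to viability; mean of three independent experiments, SD.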

[3] = system: RAW264.7; assay: Ratio of CDDO IC50 to compound IC50 for antiinflammatory activity in mouse RAW264.7 cells assessed as inhibition of IFNgamma-stimulated NO production; assay type: functional
[4] = system: BMDM; assay: Antiinflammatory activity in C57BL/6 mouse BMDM cells assessed as inhibition of LPS-stimulated […] production at 0.5 uM pretreated for 1 hr before LPS challenge after 8 to 24 hrs by immunoassay; assay type: functional, cell-based
How it was run: (§1)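 Macrophages given compound at 0.5 µM; LPS 100 ng/mL added 1 h after start of compound treatment, for 8 h or 24 h. Supernatants collected at 8 or 24 h and assayed for LDH release (% released, cell death), TNF-α or IL-1β (pg/mL). Averages of 2 independent experiments, SD.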

[5] = Induction of apoptosis in LPS-stimulated C57BL/6 mouse BMDM cells assessed as LDH release at 0.5 uM pretreated for 1 hr before LPS challenge after 8 hrs; assay type: cell-based; how it was run: as §1
[6] = system: BMDM; assay: Antiinflammatory activity in C57BL/6 mouse BMDM cells assessed as inhibition of LPS-stimulated TNFalpha production at 0.5 uM pretreated for 1 hr before LPS challenge after 8 to 24 hrs by immunoassay; assay type: functional, cell-based; how it was run: as §1
[7] = Cytotoxicity against C57BL/6 mouse BMDM cells assessed as LDH release after 24 hrs; assay type: cell-based; conditions: bone marrow-derived macrophages (BMDM cells)
How it was run: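 Macrophages exposed to compound without LPS for 24 h; culture supernatant assayed for % LDH released as cell-death measure. Averages of 2 independent experiments, SD.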

[8] = Induction of apoptosis in LPS-stimulated C57BL/6 mouse BMDM cells assessed as LDH release at 0.5 uM pretreated for 1 hr before LPS challenge after 24 hrs; assay type: cell-based; how it was run: as §1
[9] = system: BMDM; assay: Antiinflammatory activity in C57BL/6 mouse BMDM cells assessed as inhibition of LPS-stimulated TNFalpha production at 0.1 uM pretreated for 1 hr before LPS challenge after 8 to 24 hrs by immunoassay; assay type: functional, cell-based
How it was run: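 Macrophages pretreated with compound, then given LPS (100 ng/mL) 1 h after the start of compound exposure for 8 h or 24 h. Culture supernatants were collected at 8 h or 24 h and assayed for secreted TNF-α (pg/mL). Controls were untreated cells and cells given compound without LPS (24 h). Averages of 2 independent experiments; error is standard deviation.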

[10] = Induction of apoptosis in LPS-stimulated C57BL/6 mouse BMDM cells assessed as LDH release at 0.1 uM pretreated for 1 hr before LPS challenge after 8 hrs; assay type: cell-based
How it was run: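 Cells were compound-treated, and LPS (100 ng/mL) was added 1 h after the start of compound treatment for 8 h. Supernatant lactate dehydrogenase was measured as % LDH released, as a cell-death read-out. Comparison arms were no-LPS (compound 24 h) and untreated cells. Mean of 2 independent experiments, with standard deviation error bars.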

Structure (SMILES)	CD [1]	IC50 [2]	MNTC at 24 h [7]	other results
CC1(C#N)C=CC(=O)C(C#N)=C1 (stereo not drawn)	58 nM	0.219 µM		
C=CC1(C)C=CC(=O)C(C#N)=C1 (stereo not drawn)	150 nM	0.17 µM		
CC1(C)CC[C@]2(C(=O)O)CC[C@]3(C)[C@H](C(=O)C=C4[C@@]5(C)C=C(C#N)C(=O)C(C)(C)[C@@H]5CC[C@]43C)[C@@H]2C1 [BARDOXOLONE]		0.0165 µM		
CC#CC1(C)C=CC(=O)C(C#N)=C1 (stereo not drawn)	33 nM	0.0073 µM		Ratio IC50 [3]: 2
NC(=O)Nc1sc(-c2ccc(F)cc2)cc1C(N)=O			500 nM	Activity [4]: inactive; Activity [5]: Toxic; Activity [6]: Active
C#CC1(C)C=CC(=O)C(C#N)=C1 (stereo not drawn)	22 nM	0.0058 µM	500 nM	Activity [4]: Active; Ratio IC50 [3]: 2; Activity [5]: Toxic; Activity [6]: Active
C#CC1(C)C=C(C#N)C(=O)CC1 (stereo not drawn)	100 nM	0.152 µM		
COC(=O)[C@]12CCC(C)(C)C[C@H]1[C@H]1C(=O)C=C3[C@@]4(C)C=C(C#N)C(=O)C(C)(C)[C@@H]4CC[C@@]3(C)[C@]1(C)CC2 [BARDOXOLONE METHYL]			500 nM	Activity [8]: Not Active; Activity [6]: Active
C#C[C@]12C=C(C#N)C(=O)C=C1[C@@]1(C)C=C(C#N)C(=O)C(C)(C)[C@@H]1CC2 (racemic)			100 nM	Activity [9]: Active; Activity [10]: Not Active
COC(=O)C1(C)C=CC(=O)C(C#N)=C1 (stereo not drawn)	320 nM	0.058 µM		
CC1(C)C=C(C#N)C(=O)C(C)(C)C1	1900 nM	1.9 µM		
CC1(C)C=CC(=O)C(C#N)=C1	150 nM	0.305 µM		
